From ChEMBL document CHEMBL4834420, “Projected Dose Optimization of Amino- and Hydroxypyrrolidine Purine PI3Kδ Immunomodulators” (J Med Chem, 2021)

How the values were obtained:
[1] = Plasma clearance in Beagle dog at 0.25 mg/kg, iv or 0.5 mg/kg, po; type: ADME, organism-based, Canis lupus familiaris
[2] = Inhibition of dog PI3Kdelta; set-up: species or system Canis lupus familiaris
[3] = Intrinsic clearance in dog hepatocytes; type: ADME, cell-based, Canis lupus familiaris, Hepatocyte; details: read-out: CLH
BCRP = assay: Efflux ratio of apparent permeability from basolateral to apical side over apical to basolateral side in MDCK2 cells expressing BCRP; type: ADME, cell-based, Canis lupus familiaris, MDCK-II; details: dog
[4] = Trough plasma concentration Brown Norway rat at 10 mg/kg, po; type: ADME, organism-based; details: in vivo, read-out: Cmin
Cytochrome P450 2C9 = Cytochrome P450 2C9 (Homo sapiens, UniProt P11712); assay: Inhibition of CYP2C9 (unknown origin); type: ADME
[5] = Intrinsic clearance in C57BL/6 mouse at 1 mg/kg, iv or 3 mg/kg, po; type: ADME, organism-based; details: in vivo
[6] = Oral bioavailability in Beagle dog; type: ADME, organism-based, Canis lupus familiaris; details: in vivo
[7] = target: Sodium channel protein type 5 subunit alpha (Homo sapiens, UniProt Q14524); assay: Inhibition of Nav1.5 (unknown origin)
Cytochrome P450 2B6 = target: T1, Cytochrome P450 2B6 (Homo sapiens, UniProt P20813); assay: Inhibition of CYP2B6 (unknown origin); type: ADME
T1 sequence (P20813 whole entry): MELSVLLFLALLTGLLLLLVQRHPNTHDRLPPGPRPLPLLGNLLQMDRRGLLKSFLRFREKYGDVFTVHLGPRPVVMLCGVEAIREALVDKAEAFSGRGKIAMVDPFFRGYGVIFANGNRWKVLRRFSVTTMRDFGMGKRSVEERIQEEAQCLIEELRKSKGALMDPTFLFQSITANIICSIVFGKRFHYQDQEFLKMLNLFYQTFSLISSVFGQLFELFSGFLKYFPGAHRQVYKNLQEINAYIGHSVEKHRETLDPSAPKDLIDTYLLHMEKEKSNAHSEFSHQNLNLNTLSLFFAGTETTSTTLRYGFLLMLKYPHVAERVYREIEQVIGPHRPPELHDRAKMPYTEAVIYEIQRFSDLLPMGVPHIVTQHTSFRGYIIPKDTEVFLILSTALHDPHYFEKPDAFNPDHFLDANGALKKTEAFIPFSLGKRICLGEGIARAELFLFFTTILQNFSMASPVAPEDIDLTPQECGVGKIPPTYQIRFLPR

[8] = target: T2, Phosphatidylinositol 4,5-bisphosphate 3-kinase catalytic subunit delta isoform (Mus musculus) (UniProt O35904); assay: Inhibition of PI3Kdelta in Foxp3-GFP C57BL/6 mouse assessed as reduction in Treg population at 30 to 100 mg/kg administered upto 7 days; type: organism-based; set-up: scale not given: the % may be the effect or the level left; details: dose 30-100 mg/kg, time day <=7
T2 sequence (whole entry): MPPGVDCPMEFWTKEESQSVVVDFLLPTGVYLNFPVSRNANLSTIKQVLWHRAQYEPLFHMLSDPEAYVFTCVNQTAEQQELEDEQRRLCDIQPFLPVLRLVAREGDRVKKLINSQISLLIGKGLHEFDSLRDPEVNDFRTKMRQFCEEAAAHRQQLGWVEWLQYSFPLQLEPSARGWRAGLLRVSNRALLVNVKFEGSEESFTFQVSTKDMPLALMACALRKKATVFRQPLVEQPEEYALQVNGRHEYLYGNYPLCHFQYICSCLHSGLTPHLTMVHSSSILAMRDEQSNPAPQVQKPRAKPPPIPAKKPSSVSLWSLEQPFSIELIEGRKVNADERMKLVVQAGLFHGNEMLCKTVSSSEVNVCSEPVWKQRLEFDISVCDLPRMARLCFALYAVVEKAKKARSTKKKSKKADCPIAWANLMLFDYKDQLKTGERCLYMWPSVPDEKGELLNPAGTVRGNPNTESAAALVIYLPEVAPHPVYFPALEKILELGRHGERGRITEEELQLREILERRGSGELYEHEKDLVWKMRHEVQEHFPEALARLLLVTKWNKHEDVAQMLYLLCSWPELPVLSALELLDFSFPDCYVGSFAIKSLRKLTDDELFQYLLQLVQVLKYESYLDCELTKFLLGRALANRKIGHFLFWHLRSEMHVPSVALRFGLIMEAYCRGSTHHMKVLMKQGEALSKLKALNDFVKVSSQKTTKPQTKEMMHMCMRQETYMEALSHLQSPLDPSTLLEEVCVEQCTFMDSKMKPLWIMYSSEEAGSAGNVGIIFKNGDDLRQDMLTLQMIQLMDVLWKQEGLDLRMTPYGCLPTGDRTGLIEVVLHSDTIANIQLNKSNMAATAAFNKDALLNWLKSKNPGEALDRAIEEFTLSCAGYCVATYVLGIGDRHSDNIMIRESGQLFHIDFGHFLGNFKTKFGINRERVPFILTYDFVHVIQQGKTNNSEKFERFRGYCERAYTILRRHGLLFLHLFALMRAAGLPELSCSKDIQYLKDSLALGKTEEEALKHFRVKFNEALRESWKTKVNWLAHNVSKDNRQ
Outline: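 C57BL/6 Foxp3-GFP reporter mice were dosed at 30 and 100 mg/kg/day for up to 7 days. Treg population was monitored by bioluminescence imaging 10 min after ip injection of 3 mg luciferin. Radiance was quantified as photons/s/cm²/steradian. Diphtheria toxin served as a positive control.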

Sequence of Cytochrome P450 2C9 (P11712 whole entry): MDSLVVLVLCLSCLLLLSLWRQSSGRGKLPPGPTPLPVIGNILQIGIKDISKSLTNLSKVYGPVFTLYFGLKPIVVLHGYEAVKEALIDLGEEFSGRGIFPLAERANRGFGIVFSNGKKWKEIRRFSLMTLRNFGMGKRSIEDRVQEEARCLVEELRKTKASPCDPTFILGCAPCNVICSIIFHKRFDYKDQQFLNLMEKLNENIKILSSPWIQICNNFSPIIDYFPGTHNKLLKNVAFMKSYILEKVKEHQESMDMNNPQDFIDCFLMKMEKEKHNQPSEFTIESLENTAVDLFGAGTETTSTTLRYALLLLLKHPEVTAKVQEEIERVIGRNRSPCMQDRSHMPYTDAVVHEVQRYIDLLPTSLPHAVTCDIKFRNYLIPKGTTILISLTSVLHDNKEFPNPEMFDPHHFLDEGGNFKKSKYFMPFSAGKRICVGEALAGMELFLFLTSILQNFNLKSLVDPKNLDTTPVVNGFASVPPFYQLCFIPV
Sequence of Sodium channel protein type 5 subunit alpha (Q14524 whole entry): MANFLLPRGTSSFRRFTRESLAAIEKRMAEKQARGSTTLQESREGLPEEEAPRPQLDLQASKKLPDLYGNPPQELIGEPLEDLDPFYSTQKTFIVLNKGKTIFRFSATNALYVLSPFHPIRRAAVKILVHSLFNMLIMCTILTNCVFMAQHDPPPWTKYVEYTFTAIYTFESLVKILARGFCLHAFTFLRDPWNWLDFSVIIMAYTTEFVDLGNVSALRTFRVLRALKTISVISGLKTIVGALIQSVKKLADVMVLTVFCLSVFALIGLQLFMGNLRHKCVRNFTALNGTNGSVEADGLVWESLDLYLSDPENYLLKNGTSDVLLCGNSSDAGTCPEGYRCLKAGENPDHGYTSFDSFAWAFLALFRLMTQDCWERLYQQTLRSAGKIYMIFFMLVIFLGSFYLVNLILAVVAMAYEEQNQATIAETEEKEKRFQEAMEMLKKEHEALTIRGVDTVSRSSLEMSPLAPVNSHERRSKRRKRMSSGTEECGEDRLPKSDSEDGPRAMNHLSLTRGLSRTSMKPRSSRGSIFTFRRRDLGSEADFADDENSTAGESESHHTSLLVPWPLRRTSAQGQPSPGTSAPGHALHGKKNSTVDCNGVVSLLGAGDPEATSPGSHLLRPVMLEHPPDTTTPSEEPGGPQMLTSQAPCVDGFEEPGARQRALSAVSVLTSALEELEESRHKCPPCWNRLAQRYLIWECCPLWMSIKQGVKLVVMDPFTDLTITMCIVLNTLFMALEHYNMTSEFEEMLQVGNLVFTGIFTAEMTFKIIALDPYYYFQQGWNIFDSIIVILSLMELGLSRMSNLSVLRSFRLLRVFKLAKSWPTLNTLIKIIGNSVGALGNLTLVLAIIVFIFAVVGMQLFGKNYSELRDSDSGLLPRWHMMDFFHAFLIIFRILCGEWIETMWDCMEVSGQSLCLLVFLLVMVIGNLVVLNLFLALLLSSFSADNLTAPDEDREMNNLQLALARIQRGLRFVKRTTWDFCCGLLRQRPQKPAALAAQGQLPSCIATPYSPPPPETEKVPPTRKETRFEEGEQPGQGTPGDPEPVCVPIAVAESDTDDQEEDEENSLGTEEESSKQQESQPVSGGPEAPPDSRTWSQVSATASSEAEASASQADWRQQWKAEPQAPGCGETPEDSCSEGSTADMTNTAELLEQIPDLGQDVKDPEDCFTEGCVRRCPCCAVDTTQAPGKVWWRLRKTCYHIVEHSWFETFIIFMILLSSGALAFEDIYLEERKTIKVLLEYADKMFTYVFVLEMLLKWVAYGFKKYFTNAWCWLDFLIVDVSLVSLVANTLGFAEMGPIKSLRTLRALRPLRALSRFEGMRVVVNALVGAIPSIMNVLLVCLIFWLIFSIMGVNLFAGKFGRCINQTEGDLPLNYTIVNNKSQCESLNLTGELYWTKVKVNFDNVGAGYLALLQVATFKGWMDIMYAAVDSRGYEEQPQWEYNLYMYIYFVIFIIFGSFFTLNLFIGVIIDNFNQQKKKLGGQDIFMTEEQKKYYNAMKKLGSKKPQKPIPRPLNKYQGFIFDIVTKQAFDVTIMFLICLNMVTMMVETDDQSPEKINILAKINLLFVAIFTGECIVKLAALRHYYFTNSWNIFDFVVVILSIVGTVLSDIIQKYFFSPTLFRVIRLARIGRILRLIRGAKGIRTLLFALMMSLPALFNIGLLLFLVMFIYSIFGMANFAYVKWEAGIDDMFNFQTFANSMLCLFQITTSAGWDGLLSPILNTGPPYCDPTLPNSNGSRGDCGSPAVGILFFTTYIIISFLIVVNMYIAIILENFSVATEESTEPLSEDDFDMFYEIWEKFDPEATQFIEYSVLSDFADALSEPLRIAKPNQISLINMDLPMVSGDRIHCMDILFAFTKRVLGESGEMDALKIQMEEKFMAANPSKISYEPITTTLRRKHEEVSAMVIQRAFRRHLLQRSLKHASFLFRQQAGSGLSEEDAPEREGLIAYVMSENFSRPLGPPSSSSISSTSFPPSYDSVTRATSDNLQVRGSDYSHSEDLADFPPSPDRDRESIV

## CCn1c(-c2cnc(C)nc2)nc2c(N[C@H]3CCN(C(=O)C4CC4)C3)ncnc21
[1]
  clearance: 4.3 mL/min/kg
[2]
  IC50: 0.0025 µM
[3]
  CLint scaled: < 2 mL/min/kg
BCRP
  efflux ratio: 5
[4]
  concentration: 14 nM
Cytochrome P450 2C9
  IC50: > 50 µM
[5]
  CL: 10 mL/min/kg
[6]
  bioavailability: 95%
[7]
  IC50: > 50 µM
Cytochrome P450 2B6
  IC50: > 50 µM
[8]
  Activity: 70%
